Tests used:
Format in all cases: cell-based
[1] = target: Nitric oxide synthase, inducible (Homo sapiens, UniProt P35228); assay: Inhibition of human iNOS expressed in HEK293 cells assessed as NO production by transient transfection assay
Summary of the method: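 HEK293 cells grown to ~70% confluence in DMEM/10% FBS with pen/strep. Cells transiently transfected with 10 µg human or murine iNOS plasmid (Fugene 6), 4 h at 37 °C, 10% CO2. Trypsinized, plated at 5 × 10⁵ cells/mL and dosed at once; 1400W 100 µM final as positive control. After 18 h, NO read as DAN fluorescence (10 µg/mL, 20 min RT, then NaOH). EC50 from 3 runs, 10-point curves, n = 8/point.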

[2] = target: T1, Nitric oxide synthase 3 (Homo sapiens) (UniProt P29474); assay: Inhibition of human eNOS expressed in HEK293 cells assessed as NO production at 100 uM by transient transfection assay relative to BBS-4
T1 sequence (whole entry): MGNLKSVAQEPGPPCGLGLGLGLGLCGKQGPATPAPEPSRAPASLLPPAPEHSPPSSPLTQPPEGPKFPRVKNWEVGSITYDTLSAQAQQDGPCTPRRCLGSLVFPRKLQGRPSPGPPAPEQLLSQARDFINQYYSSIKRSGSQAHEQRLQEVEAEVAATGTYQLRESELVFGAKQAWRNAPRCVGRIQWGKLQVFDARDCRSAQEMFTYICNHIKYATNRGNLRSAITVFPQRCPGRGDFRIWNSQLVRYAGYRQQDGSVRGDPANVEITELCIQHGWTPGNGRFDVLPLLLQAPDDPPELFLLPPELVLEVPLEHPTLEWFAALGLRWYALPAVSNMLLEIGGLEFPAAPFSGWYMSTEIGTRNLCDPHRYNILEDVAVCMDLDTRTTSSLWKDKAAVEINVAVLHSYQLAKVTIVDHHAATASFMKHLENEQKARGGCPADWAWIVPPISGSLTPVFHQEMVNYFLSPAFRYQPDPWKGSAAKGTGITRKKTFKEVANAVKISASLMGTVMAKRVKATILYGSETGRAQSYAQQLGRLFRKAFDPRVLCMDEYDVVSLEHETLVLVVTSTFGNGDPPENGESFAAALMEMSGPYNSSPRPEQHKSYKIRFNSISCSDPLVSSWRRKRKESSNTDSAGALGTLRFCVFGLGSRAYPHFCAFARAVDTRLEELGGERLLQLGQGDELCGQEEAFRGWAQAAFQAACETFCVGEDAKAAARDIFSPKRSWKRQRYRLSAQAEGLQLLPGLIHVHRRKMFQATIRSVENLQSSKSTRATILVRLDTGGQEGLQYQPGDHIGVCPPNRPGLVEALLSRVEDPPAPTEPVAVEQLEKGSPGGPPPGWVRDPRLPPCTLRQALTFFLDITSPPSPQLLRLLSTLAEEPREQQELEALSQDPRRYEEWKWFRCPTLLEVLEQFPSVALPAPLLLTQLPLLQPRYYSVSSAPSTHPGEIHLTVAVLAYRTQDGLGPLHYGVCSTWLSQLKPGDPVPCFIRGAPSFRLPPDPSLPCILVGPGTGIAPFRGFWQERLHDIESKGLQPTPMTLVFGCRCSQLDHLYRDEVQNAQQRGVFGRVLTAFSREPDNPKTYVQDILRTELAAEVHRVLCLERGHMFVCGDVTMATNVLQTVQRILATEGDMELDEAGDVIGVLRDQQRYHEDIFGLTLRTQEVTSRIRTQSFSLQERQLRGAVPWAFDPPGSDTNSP
Summary of the method: (§1)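 HEK293 cells transiently transfected with human eNOS (15 µg plasmid) or nNOS (10 µg plasmid), Fugene 6 at 3:1 µL:µg, 4 h at 37 °C, 10% CO2. Plated at 5 × 10⁵ cells/mL with compound; SEITU 100 µM final as positive control. After 24 h, activated with A23187 (83 nM final, eNOS) or ionomycin (30 µM final, nNOS). After 18 h more, NO read by DAN fluorescence. Inhibition is relative to the maximal inhibition by the control dimerization inhibitor. 3 runs, 10-point curves, n = 3/point.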

[3] = target: T2, Nitric oxide synthase 3 (Homo sapiens, UniProt P29474); assay: Inhibition of human eNOS expressed in HEK293 cells assessed as NO production by transient transfection assay
T2 sequence (P29474 whole entry): T1 sequence (whole entry)
Summary of the method: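 HEK293 cells grown to ~70% confluence in DMEM/10% FBS with pen/strep, transfected with 15 µg human eNOS plasmid plus Fugene 6 (3:1 µL:µg), 4 h at 37 °C, 10% CO2. Cells replated at 5 × 10⁵/mL, compound added at once, 24 h incubation, then A23187 (83 nM final). After 18 h, NO read by DAN fluorescence.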

[4] = target: T3, Nitric oxide synthase 1 (Homo sapiens, UniProt P29475); assay: Inhibition of human nNOS expressed in HEK293 cells assessed as NO production by transient transfection assay
[5] = target: T3, Nitric oxide synthase 1; assay: Inhibition of human nNOS expressed in HEK293 cells assessed as NO production at 10 uM by transient transfection assay relative to BBS-4; summary of the method: as §1

Chain of Nitric oxide synthase, inducible (P35228 whole entry): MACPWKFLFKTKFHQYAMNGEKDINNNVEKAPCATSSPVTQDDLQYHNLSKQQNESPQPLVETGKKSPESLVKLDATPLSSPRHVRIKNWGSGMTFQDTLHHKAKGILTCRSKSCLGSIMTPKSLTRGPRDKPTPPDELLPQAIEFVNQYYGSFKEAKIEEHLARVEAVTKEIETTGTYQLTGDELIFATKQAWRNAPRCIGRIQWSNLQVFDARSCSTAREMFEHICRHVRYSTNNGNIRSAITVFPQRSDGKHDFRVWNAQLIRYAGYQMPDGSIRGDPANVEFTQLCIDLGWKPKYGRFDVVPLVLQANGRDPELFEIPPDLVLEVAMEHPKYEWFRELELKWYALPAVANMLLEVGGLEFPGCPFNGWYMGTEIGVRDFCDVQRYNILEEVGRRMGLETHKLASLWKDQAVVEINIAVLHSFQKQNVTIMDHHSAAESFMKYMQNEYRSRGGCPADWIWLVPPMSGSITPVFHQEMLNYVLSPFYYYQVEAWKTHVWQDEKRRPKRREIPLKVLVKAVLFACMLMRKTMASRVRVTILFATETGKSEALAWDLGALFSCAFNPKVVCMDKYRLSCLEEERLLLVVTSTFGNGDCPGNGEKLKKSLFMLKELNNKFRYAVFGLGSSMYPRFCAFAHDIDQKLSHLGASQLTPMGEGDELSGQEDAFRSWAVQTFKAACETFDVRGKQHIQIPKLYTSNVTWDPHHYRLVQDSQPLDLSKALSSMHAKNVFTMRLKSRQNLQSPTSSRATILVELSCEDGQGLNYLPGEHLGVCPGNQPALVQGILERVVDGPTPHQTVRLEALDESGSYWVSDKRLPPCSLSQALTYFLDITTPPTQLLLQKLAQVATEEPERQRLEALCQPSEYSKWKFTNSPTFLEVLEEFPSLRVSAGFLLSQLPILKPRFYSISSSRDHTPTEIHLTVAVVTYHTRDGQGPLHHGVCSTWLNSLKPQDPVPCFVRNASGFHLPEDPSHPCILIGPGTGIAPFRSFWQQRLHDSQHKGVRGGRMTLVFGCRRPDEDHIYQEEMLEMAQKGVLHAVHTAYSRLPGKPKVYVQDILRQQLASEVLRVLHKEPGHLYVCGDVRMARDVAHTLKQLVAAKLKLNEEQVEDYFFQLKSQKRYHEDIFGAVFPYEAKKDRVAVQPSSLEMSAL
T3 sequence (P29475 whole entry): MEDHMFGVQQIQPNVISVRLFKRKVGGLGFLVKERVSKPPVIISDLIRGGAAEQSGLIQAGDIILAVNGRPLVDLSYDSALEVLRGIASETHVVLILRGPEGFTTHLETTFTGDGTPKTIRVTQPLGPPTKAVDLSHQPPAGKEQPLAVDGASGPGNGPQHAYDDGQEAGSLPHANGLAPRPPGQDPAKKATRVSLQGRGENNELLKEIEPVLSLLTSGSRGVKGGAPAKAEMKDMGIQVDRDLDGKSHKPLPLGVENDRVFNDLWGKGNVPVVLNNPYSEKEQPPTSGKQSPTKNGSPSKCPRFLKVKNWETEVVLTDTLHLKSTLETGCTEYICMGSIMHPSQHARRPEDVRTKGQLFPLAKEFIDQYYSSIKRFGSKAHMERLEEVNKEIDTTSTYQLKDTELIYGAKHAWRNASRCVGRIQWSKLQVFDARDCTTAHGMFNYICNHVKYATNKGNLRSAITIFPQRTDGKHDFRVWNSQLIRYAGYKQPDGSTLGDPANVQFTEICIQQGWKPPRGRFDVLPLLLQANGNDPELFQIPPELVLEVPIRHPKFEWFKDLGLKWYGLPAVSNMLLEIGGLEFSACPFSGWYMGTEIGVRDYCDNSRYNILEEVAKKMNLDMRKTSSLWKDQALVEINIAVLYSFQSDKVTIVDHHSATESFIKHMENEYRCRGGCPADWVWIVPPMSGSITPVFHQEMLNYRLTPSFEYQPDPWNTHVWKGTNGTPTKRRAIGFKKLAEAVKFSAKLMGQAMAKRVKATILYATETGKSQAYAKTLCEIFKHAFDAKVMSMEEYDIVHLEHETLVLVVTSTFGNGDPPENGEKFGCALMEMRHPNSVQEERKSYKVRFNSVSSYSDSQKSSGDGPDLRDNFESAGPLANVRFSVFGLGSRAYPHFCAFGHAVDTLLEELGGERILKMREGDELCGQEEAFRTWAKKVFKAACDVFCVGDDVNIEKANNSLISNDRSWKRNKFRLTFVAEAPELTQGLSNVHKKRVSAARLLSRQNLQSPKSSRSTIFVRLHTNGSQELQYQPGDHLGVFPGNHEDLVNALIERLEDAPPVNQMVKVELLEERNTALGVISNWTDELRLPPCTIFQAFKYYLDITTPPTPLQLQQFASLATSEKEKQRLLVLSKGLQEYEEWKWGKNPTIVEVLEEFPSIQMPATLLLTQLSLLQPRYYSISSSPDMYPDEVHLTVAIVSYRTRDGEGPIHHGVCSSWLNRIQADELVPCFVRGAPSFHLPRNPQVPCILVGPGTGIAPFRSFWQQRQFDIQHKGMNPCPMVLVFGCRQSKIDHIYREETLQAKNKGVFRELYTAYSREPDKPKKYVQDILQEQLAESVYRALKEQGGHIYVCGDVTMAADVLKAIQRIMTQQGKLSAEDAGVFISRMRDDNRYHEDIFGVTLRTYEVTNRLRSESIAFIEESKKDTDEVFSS

| EC50 [1] [nM] | inhibition [2] [%] | EC50 [3] [µM] | EC50 [4] [µM] | inhibition [5] [%] | Structure (SMILES) |
| --- | --- | --- | --- | --- | --- |
| 420 | < 50 | > 100 | 4.1 |  | Cc1cccnc1C(=O)N(Cc1cc(=O)[nH]c2c(F)cccc12)c1cccc(Cl)c1 |
| 500 | < 50 | > 100 | > 10 | < 50 | Cc1ncsc1C(=O)N(Cc1cc(=O)[nH]c2ccccc12)c1ccccc1 |
| 350 | < 50 | > 100 | 7.9 |  | Cc1ncccc1C(=O)N(Cc1cc(=O)[nH]c2c(F)cccc12)c1cccc(Cl)c1 |
| 1300 | < 50 | > 100 | > 10 | < 50 | Cc1ncsc1C(=O)N(Cc1cc(=O)[nH]c2c(Cl)cccc12)c1cccc(Cl)c1 |
| 16 |  | 6.8 | 0.5 |  | Cc1noc(C)c1C(=O)N(Cc1cc(=O)[nH]c2c(F)cccc12)c1cccc(Cl)c1 |
| 100 | < 50 | > 100 | > 10 | < 50 | Cc1cccc(N(Cc2cc(=O)[nH]c3c(F)cccc23)C(=O)c2scnc2C)c1 |
| 840 |  |  |  |  | Cc1ncsc1C(=O)N(Cc1cc(=O)oc2c(F)c(F)ccc12)c1cccc(Cl)c1 |
| 13000 | < 50 | > 100 | > 10 | < 50 | Cc1ncsc1C(=O)N(Cc1cc(=O)[nH]c2c(F)cccc12)c1ccccc1Cl |
| 170 | < 50 | > 100 | > 10 | < 50 | Cc1ncsc1C(=O)N(Cc1cc(=O)[nH]c2ccccc12)c1cccc(Cl)c1 |
| 240 | < 50 | > 100 | > 10 | < 50 | Cc1ncsc1C(=O)N(Cc1cc(=O)[nH]c2c(F)cccc12)c1ccc(Cl)cc1 |
| 49 |  | 41 | 2.2 |  | Cc1ccncc1C(=O)N(Cc1cc(=O)[nH]c2c(F)cccc12)c1cccc(Cl)c1 |
| 1100 | < 50 | > 100 | > 10 | < 50 | O=C(c1ccco1)N(Cc1cc(=O)[nH]c2c(F)cccc12)c1ccccc1 |
| 53 |  | 33 | 3.4 |  | Cc1ncsc1C(=O)N(Cc1cc(=O)[nH]c2cc(F)ccc12)c1cccc(Cl)c1 |
| 1140 |  |  |  |  | Cc1ncsc1C(=O)N(Cc1cc(=O)[nH]c2c1CCCC2)c1cccc(Cl)c1 |
| 53 | < 50 | > 100 |  |  | O=C(c1cncs1)N(Cc1cc(=O)[nH]c2c(F)cccc12)c1cccc(Cl)c1 |
| 200 |  | 37 | > 10 | < 50 | Cc1ncsc1C(=O)N(Cc1cncc2c(F)c(F)ccc12)c1cccc(Cl)c1 |
| 2000 |  |  |  |  | Cc1ncsc1C(=O)N(Cc1cc(=O)oc2c(F)cccc12)c1cccc(Cl)c1 |
| 89 |  | 13 | 2.1 |  | Cc1cnccc1C(=O)N(Cc1cc(=O)[nH]c2c(F)cccc12)c1cccc(Cl)c1 |
| 990 | < 50 | > 100 | > 10 | < 50 | COc1cccc(N(Cc2cc(=O)[nH]c3c(F)cccc23)C(=O)c2scnc2C)c1 |
| 1300 | < 50 | > 100 | > 10 | < 50 | O=C(c1ccco1)N(Cc1cc(=O)[nH]c2ccccc12)c1ccccc1 |
| 200 | < 50 | > 100 | > 10 | < 50 | Cc1ncsc1C(=O)N(Cc1cc(=O)[nH]c2c(F)cccc12)c1ccccc1 |
| 760 |  |  |  |  | Cc1ncsc1C(=O)N(Cc1cncc2c(F)cccc12)c1cccc(Cl)c1 |
| 56 | < 50 | > 100 | 2.7 | 2.7 | Cc1ncsc1C(=O)N(Cc1cc(=O)[nH]c2c(F)cccc12)c1cccc(C#N)c1 |
| 300 | < 50 | > 100 | > 10 | < 50 | Cc1ncsc1C(=O)N(Cc1cc(=O)[nH]c2ccc(F)cc12)c1cccc(Cl)c1 |
| 62 |  | 15 |  |  | Cc1ncsc1C(=O)N(Cc1cc(=O)[nH]c2c(F)cccc12)c1cccc(F)c1 |
| 770 | < 50 | > 100 | 10.3 |  | O=C(C1CCCC1)N(Cc1cc(=O)[nH]c2c(F)cccc12)c1cccc(Cl)c1 |
| 500 | < 50 | > 100 | > 10 | < 50 | Cc1ncsc1C(=O)N(Cc1cc(=O)[nH]c2cccc(F)c12)c1cccc(Cl)c1 |

Reference: ChEMBL document CHEMBL1138485, “Discovery of inducible nitric oxide synthase (iNOS) inhibitor development candidate KD7332, part 1: Identification of a novel, potent, and selective series of quinolinone iNOS dimerization inhibitors that are orally active in rodent pain models” (J Med Chem, 2009)
